Experiment [1] concerns KB. The experiment is described as follows: Cytotoxicity against human KB cells by MTT assay. The experiment is classed as functional, cell-based. A digest of the protocol:
(§1)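 HepG2 (hepatoma line HA22T) and KB (epidermoid carcinoma, CCRC 60017) cells seeded at (1-1.5) × 10^4/mL and incubated overnight at 37 °C in 5% CO₂. On day 3, MTT (5 mg/mL solution) was added for 4 h, then formazan was dissolved in DMSO and read spectrophotometrically.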

Experiment [2] deals with HepG2. The experiment is described as follows: Cytotoxicity against human HepG2 cells by MTT assay. Format: functional, cell-based. A digest of the protocol:
as §1
(In general: Tetrazolium assays rely on reduction of a dye to a coloured formazan, in cell work by metabolically active cells.)

Among the data in ChEMBL document CHEMBL1158773, “Cinnamylphenols from Phyllodium pulchellum” (J Nat Prod, 2005) are IC50 values, retold here.

As usually defined, the IC50 is the concentration needed to halve the response being measured. Higher therefore signals a need for much substance.

Consider `COc1cc(C/C=C/c2ccc(OC)c(O)c2OC)ccc1O` [PULCHELSTYRENE C], for which the results for the IC50 in experiment [1] and in experiment [2] were 39.8 µM and more than 100 µM, respectively.

In the case of `COc1c(O)ccc(C=O)c1OC`, the IC50 in experiment [1] and in experiment [2] was more than 100 µM each time.

For `CC1(C)C=Cc2c(cc(O)c3c2O[C@H](c2ccc(O)cc2)[C@@H](O)C3=O)O1` [YUKOVANOL], the IC50 in experiment [1] and in experiment [2] was more than 100 µM in each case.

For `CC1(C)C=Cc2c(cc(O)c3c(=O)c(O)c(-c4ccc(O)cc4)oc23)O1` [CITRUSINOL], the IC50 in experiment [1] was found to be 42.3 µM; in experiment [2], 43.3 µM.

For the molecule `COc1c(O)ccc(/C=C\Cc2ccc(O)cc2)c1OC` [PULCHELSTYRENE A], the 50% inhibitory concentration (IC50) in experiment [1] and in experiment [2] was more than 100 µM throughout.

Take `COc1cc2c(c(OC)c1O)C=CCC21C=CC(=O)C=C1` [PULCHELSTYRENE D]: the IC50 in experiment [1] and in experiment [2] was more than 100 µM throughout.

On to `COc1cc(C/C=C\c2ccc(O)c(OC)c2OC)ccc1O` [PULCHELSTYRENE B], for which the figures for the IC50 in experiment [1] and in experiment [2] were 55.6 µM and more than 100 µM, respectively.
